Laboratory results: ChEMBL document CHEMBL2010709, “Pinophilins A and B, inhibitors of mammalian A-, B-, and Y-family DNA polymerases and human cancer cell proliferation” (J Nat Prod, 2012)
The source made the active and inactive calls. The calls are words filed in the database; no cut-off is given here.

Key:
[1] = molecular target: T1, DNA polymerase iota (Mus musculus, UniProt Q6R3M4); assay: Inhibition of mouse recombinant C-terminal-His6-tagged DNA polymerase iota assessed as inhibition of incorporation of dTTP into poly(dA)/oligo(dT)18 after 60 mins
T1 sequence (Q6R3M4 whole entry): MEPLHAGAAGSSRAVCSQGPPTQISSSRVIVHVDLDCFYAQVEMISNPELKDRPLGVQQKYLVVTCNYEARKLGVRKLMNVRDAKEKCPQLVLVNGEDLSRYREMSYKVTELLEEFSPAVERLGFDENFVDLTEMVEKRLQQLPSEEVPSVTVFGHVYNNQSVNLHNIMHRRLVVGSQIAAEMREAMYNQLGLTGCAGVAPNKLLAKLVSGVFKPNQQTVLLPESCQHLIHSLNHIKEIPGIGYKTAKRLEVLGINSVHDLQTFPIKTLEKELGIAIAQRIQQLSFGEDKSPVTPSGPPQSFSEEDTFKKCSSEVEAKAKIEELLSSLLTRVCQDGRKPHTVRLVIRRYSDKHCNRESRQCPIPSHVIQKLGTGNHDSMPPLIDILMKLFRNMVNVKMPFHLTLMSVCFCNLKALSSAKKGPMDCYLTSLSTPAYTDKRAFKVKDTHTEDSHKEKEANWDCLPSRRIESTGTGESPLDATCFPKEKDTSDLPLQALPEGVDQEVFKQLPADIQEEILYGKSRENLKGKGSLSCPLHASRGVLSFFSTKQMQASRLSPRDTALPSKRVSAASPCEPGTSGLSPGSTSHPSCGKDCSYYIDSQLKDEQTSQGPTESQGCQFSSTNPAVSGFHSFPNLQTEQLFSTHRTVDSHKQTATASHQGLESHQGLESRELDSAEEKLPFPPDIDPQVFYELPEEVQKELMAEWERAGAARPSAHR
How it was run: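 Compound in DMSO was sonicated for 30 s, then held with enzyme (0.05 units final) at 0 °C for 10 min in 50 mM Tris-HCl pH 7.5, 1 mM DTT, 50% glycerol, 0.1 mM EDTA. The mixture was added to the standard reaction mix with poly(dA)/oligo(dT)18 (A/T = 2/1) and dTTP, 37 °C, 60 min. Activity was relative to no-inhibitor control; mean ± SE, three independent experiments.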

[2] = species on record: Bos taurus; assay: Competitive inhibition of calf DNA polymerase alpha using dTTP as substrate up to 30 uM by Lineweaver-Burk plot analysis
How it was run: (§1)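 Kinetics ran in the standard pol assay at 37 °C for 60 min. Either poly(dA)/oligo(dT)18 (A/T = 2/1) or dTTP was varied, with inhibitor at 0, 10, 20 and 30 μM. Km and Vmax came from Lineweaver–Burk plots and Ki from Dixon plots. Pol α was purified from calf thymus by immunoaffinity chromatography.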

[3] = species on record: Bos taurus; assay: Non-competitive inhibition of calf DNA polymerase alpha using ploy(dA)/oligo(dT)18 as substrate up to 30 uM by Lineweaver-Burk plot analysis; how it was run: as §1
[4] = Competitive inhibition of calf DNA polymerase alpha using dTTP as substrate by Dixon plot analysis; parameters: species or system Bos taurus; how it was run: as §1
[5] = Non-competitive inhibition of calf DNA polymerase alpha using ploy(dA)/oligo(dT)18 as substrate by Dixon plot analysis; parameters: species or system Bos taurus; how it was run: as §1
[6] = molecular target: T2, DNA polymerase kappa (Homo sapiens, UniProt Q9UBT6); assay: Competitive inhibition of human C-terminal-His6-tagged DNA polymerase kappa expressed in Escherichia coli using dTTP as substrate by Dixon plot analysis; how it was run: as §1
T2 sequence (Q9UBT6 whole entry): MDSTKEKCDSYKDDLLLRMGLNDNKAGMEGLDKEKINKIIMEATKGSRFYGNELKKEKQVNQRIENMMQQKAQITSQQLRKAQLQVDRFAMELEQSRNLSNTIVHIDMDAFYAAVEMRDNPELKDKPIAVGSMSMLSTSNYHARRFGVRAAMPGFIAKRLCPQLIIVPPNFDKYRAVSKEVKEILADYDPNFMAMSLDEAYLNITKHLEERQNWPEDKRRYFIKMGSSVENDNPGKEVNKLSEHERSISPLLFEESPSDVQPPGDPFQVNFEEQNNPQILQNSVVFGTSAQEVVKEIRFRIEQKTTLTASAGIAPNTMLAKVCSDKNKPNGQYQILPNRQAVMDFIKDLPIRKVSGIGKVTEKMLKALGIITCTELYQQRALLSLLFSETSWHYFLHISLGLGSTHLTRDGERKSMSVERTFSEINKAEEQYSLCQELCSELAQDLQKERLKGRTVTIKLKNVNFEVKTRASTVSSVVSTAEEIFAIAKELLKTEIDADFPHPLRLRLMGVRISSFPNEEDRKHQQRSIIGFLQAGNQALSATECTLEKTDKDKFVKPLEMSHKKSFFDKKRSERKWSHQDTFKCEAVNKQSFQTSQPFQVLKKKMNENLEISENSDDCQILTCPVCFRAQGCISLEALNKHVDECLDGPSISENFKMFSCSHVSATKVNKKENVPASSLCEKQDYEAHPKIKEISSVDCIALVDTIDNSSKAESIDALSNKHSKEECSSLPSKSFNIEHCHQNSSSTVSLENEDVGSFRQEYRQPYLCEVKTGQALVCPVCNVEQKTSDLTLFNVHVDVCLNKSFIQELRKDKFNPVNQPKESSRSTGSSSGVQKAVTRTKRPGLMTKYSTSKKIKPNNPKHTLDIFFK

[7] = molecular target: T2, DNA polymerase kappa; assay: Non-competitive inhibition of human C-terminal-His6-tagged DNA polymerase kappa expressed in Escherichia coli using ploy(dA)/oligo(dT)18 as substrate by Dixon plot analysis; how it was run: as §1

For `Cc1cc(O)cc(O)c1C(=O)O[C@H]1[C@@H]2COC(/C=C/CO)=CC2=CC(=O)[C@@]1(C)O` [PINOPHILIN B], the IC50 [1] was 91 µM.
`C/C=C/C1=CC2=CC(=O)[C@@](C)(O)[C@@H](OC(=O)c3c(C)cc(O)cc3O)[C@@H]2CO1` showed an IC50 [1] of 63.8 µM.
In the case of `C/C=C/C1=CC2=CC(=O)[C@@](C)(OC(=O)c3c(C)cc(O)cc3O)[C@@H](O)[C@@H]2CO1` [PINOPHILIN A], the IC50 [1] is reported as 50.2 µM, the inhibition [2] is reported as “Active” and the inhibition [3] is reported as “Active”. For the same compound, the Ki [4] was 9.6 µM, the Ki [5] was 13.8 µM and the Ki [6] was 9.85 µM. The Ki [7] was 18.1 µM.
